According to ChEMBL document CHEMBL3091303, “1,3-Dialkyl-substituted tetrahydropyrimido[1,2-f]purine-2,4-diones as multiple target drugs for the potential treatment of neurodegenerative diseases” (Bioorg Med Chem, 2013):

How the values were obtained:
[1] = molecular target: T1, MAO-B (amine oxidase [flavin-containing] B) (Homo sapiens, UniProt P27338); assay: Inhibition of human MAO-B at 10 uM relative to control
T1 sequence (P27338 whole entry): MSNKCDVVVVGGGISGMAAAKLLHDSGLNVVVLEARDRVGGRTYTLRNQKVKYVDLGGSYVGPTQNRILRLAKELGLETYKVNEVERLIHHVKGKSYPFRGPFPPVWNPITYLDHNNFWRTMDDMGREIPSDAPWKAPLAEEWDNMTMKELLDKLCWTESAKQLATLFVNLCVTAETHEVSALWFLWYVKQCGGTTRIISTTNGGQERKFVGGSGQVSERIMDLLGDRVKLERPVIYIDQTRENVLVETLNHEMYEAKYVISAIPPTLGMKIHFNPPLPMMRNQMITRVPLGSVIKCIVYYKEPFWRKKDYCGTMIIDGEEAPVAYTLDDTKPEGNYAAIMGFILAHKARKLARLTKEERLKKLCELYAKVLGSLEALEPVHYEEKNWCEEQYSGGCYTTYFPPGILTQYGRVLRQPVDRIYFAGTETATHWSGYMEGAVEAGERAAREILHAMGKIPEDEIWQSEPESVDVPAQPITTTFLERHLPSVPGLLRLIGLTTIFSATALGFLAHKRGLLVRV
How it was run: (§1)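 Human MAO-A and MAO-B inhibition, screened first at a test concentration of 10 µM.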

[2] = molecular target: T2, Amine oxidase [flavin-containing] B (Homo sapiens, UniProt P27338); assay: Inhibition of human MAO-B
T2 sequence (P27338 whole entry): T1 sequence (P27338 whole entry)

[3] = molecular target: T3, Amine oxidase [flavin-containing] A (Homo sapiens, UniProt P21397); assay: Inhibition of human MAO-A; how it was run: as §1
T3 sequence (P21397 whole entry): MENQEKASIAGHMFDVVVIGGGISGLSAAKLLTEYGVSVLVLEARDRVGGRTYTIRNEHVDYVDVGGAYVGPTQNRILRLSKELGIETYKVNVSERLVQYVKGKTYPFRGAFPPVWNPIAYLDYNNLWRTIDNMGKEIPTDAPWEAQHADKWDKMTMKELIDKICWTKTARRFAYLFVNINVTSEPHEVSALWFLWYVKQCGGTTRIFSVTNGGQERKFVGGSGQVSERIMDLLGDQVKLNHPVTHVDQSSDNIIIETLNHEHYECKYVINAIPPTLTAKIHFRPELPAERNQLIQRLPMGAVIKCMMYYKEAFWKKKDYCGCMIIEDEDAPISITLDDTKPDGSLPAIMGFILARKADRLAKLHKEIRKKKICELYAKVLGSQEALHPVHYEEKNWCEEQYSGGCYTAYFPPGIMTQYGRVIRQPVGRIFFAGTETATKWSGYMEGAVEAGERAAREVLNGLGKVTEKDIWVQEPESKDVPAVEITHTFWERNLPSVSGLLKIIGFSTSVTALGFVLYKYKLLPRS

[4] = molecular target: T4, MAO-A (amine oxidase [flavin-containing] A) (Homo sapiens, UniProt P21397); assay: Inhibition of human MAO-A at 10 uM relative to control; how it was run: as §1
T4 sequence (P21397 whole entry): T3 sequence (P21397 whole entry)

[5] = molecular target: T5, Adenosine receptor A3 (Homo sapiens) (UniProt P0DMS8); assay: Displacement of [3H]PSB-11 from human adenosine A3 receptor expressed in CHO cells relative to control; assay type: cell-based; parameters: concentration or dose not given beside the values; settings: concentration not given here
T5 sequence (whole entry): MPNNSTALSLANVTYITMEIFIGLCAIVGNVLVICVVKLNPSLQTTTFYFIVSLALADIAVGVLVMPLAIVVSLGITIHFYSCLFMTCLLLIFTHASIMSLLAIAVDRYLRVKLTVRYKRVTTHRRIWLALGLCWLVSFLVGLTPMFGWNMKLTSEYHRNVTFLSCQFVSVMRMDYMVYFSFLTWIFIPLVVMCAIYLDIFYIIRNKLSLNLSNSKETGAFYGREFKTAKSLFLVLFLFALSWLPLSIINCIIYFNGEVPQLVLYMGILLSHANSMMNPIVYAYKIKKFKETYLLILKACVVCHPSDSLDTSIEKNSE

Adenosine receptor A3 = molecular target: T6, Adenosine receptor A3 (Homo sapiens, UniProt P0DMS8); assay: Displacement of [3H]PSB-11 from human adenosine A3 receptor expressed in CHO cells; assay type: cell-based
T6 sequence (P0DMS8 whole entry): T5 sequence (whole entry)

Adenosine receptor A2a [6] = molecular target: Adenosine receptor A2a (Rattus norvegicus, UniProt P30543); assay: Displacement of [3H]MSX-2 from adenosine A2A receptor in rat brain striatum; assay type: tissue-based
Adenosine receptor A2b = molecular target: T7, Adenosine receptor A2b (Homo sapiens, UniProt P29275); assay: Displacement of [3H]PSB-603 from human adenosine A2B receptor
T7 sequence (P29275 whole entry): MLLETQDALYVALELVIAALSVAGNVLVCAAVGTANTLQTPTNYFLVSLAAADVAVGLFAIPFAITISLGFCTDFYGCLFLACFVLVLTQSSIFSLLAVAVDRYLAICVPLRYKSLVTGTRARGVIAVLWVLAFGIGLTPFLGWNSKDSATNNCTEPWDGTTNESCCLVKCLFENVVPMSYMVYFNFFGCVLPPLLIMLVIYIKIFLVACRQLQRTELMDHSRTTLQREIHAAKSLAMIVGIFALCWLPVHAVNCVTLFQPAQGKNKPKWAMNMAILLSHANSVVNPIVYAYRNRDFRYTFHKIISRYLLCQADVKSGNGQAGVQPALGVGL

Adenosine receptor A1 [7] = molecular target: T8, Adenosine receptor A1 (Homo sapiens, UniProt P30542); assay: Displacement of [3H]CCPA from human adenosine A1 receptor expressed in CHO cells; assay type: cell-based
T8 sequence (P30542 whole entry): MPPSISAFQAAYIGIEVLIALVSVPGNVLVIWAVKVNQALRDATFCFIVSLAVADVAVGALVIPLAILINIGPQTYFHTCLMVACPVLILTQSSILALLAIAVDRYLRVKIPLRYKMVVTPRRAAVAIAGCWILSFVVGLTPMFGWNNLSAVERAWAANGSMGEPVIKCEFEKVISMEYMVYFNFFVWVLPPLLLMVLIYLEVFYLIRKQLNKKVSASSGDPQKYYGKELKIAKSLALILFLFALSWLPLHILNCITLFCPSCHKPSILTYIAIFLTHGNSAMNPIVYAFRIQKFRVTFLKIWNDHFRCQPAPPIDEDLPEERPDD
How it was run: (§2)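 Radioligand binding to human receptors recombinantly expressed in Chinese hamster ovary (CHO) cells. Results are Ki, or % inhibition of radioligand binding at the indicated concentration.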

Adenosine receptor A1 [8] = molecular target: T9, Adenosine receptor A1 (Rattus norvegicus, UniProt P25099); assay: Displacement of [3H]CCPA from adenosine A1 receptor in rat brain cortex; assay type: tissue-based
T9 sequence (P25099 whole entry): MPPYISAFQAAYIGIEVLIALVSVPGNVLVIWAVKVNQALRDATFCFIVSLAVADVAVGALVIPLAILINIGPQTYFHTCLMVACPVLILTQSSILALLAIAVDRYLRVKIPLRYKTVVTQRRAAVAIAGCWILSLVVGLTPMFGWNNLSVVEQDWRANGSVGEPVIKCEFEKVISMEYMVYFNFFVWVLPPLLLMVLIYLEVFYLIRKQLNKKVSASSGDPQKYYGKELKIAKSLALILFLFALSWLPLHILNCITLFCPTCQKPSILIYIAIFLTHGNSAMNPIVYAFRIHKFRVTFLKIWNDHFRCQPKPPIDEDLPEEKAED
How it was run: (§3)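 Radioligand binding to rat A1 receptors in rat brain cortical membrane preparations. Values are given as Ki, or as % inhibition of radioligand binding at the indicated concentration.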

Adenosine receptor A2a [9] = molecular target: Adenosine receptor A2a (Homo sapiens, UniProt P29274); assay: Displacement of [3H]MSX-2 from human adenosine A2A receptor expressed in CHO cells; assay type: cell-based; how it was run: as §2
[10] = molecular target: Adenosine receptor A2a (Rattus norvegicus) (UniProt P30543); assay: Displacement of [3H]MSX-2 from adenosine A2A receptor in rat brain striatum relative to control; assay type: tissue-based; parameters: concentration or dose not given beside the values; settings: concentration not given here
How it was run: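 Radioligand binding to rat A2A receptors in rat brain striatal membrane preparations, reported as % inhibition of radioligand binding at the indicated concentration.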

[11] = molecular target: T10, Adenosine receptor A1 (Rattus norvegicus) (UniProt P25099); assay: Displacement of [3H]CCPA from adenosine A1 receptor in rat brain cortex relative to control; assay type: tissue-based; parameters: concentration or dose not given beside the values; settings: concentration not given here; how it was run: as §3
T10 sequence (whole entry): T9 sequence (P25099 whole entry)

[12] = molecular target: T11, Adenosine receptor A2b (Homo sapiens) (UniProt P29275); assay: Displacement of [3H]PSB-603 from human adenosine A2B receptor relative to control; parameters: concentration or dose not given beside the values; settings: concentration not given here
T11 sequence (whole entry): T7 sequence (P29275 whole entry)

Adenosine receptor A2a (Homo sapiens, UniProt P29274), sequence (P29274 whole entry): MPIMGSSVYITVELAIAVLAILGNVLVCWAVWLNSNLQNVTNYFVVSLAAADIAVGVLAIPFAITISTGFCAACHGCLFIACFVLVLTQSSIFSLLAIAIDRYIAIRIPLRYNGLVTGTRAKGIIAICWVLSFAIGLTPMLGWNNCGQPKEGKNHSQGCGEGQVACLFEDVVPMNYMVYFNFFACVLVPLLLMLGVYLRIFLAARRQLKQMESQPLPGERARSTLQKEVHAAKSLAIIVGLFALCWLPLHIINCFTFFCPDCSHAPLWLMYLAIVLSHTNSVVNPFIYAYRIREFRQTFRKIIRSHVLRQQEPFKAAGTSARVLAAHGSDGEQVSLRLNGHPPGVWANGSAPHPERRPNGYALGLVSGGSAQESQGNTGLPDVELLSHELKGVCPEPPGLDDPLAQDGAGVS
Adenosine receptor A2a (Rattus norvegicus, UniProt P30543), sequence (P30543 whole entry): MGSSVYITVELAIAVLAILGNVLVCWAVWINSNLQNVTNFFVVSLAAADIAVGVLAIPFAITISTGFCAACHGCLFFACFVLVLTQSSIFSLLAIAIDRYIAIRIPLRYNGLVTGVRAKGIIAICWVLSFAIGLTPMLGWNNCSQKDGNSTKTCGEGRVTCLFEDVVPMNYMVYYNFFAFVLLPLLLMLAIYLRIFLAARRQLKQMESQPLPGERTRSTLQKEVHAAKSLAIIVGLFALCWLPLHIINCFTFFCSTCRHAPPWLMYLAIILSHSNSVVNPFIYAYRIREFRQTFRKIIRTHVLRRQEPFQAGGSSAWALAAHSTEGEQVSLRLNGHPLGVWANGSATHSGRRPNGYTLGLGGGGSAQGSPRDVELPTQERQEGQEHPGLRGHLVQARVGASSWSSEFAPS
Adenosine receptor A2a (Rattus norvegicus), sequence (P30543 whole entry): as above

inhibition at 10 µM [1] | IC50 [2] | IC50 [3] | inhibition at 10 µM [4] | inhibition [5] | Ki (Adenosine receptor A3) | Ki (Adenosine receptor A2a [6]) | Ki (Adenosine receptor A2b) | Ki (Adenosine receptor A1 [7]) | Ki (Adenosine receptor A1 [8]) | Ki (Adenosine receptor A2a [9]) | inhibition [10] | inhibition [11] | inhibition [12] | SMILES
51% | 10 µM | > 10 µM | 0% | 30% | > 10 µM | 0.259 µM | 1.74 µM | 0.41 µM | 0.114 µM | 0.626 µM | – | – | – | C#CCn1c(=O)c2c(nc3n2CCCN3Cc2cccs2)n(C)c1=O
40% | 10 µM | > 10 µM | 1% | 32% | > 10 µM | > 10 µM | > 1 µM | – | > 1.5 µM | – | 40% | 3% | – | Cn1c(=O)c2c(nc3n2CCCN3CC(=O)N2CCN(c3ccccc3)CC2)n(C)c1=O
22% | > 10 µM | – | – | 3% | > 1 µM | 2.47 µM | > 1 µM | – | > 10 µM | 0.628 µM | – | 32% | -2% | C#CCn1c(=O)c2c(nc3n2CCCN3C2CCN(Cc3ccccc3)CC2)n(C)c1=O
– | 3.48 µM | > 10 µM | 6% | 36% | > 10 µM | > 10 µM | > 1 µM | – | > 1.5 µM | – | 27% | 2% | 2% | Cn1c(=O)c2c(nc3n2CCCN3CC(=O)N2CCN(Cc3ccc(C(F)(F)F)cc3)CC2)n(C)c1=O
51% | 10 µM | > 10 µM | 5% | – | – | 0.696 µM | – | 1.33 µM | 0.227 µM | 0.322 µM | – | – | 8% | C#CCn1c(=O)c2c(nc3n2CCCN3Cc2cccc(OC)c2)n(C)c1=O
– | 4.76 µM | > 10 µM | 2% | – | 6.32 µM | 0.624 µM | > 1 µM | – | > 10 µM | 2.53 µM | – | 20% | 29% | CCn1c(=O)c2c(nc3n2CCCN3CCc2ccc(OC)cc2)n(CC)c1=O
58% | > 10 µM | – | – | 21% | > 10 µM | 5.54 µM | > 1 µM | – | > 10 µM | 4.61 µM | – | 21% | 11% | Cn1c(=O)c2c(nc3n2CCCN3c2cc(Cl)cc(Cl)c2)n(C)c1=O
52% | 10 µM | > 10 µM | -2% | – | 0.762 µM | > 10 µM | > 1 µM | – | > 1.5 µM | – | 36% | 19% | 7% | CCCn1c(=O)c2c(nc3n2CCCN3CC(=O)N2CCN(c3ccc(Cl)cc3)CC2)n(CCC)c1=O
– | 0.193 µM | > 10 µM | 1% | 14% | > 10 µM | 1.64 µM | > 1 µM | 1.7 µM | 0.165 µM | 3.78 µM | – | – | 4% | Cn1c(=O)c2c(nc3n2CCCN3Cc2cc(Cl)cc(Cl)c2)n(C)c1=O
46% | 10 µM | – | – | – | 2.45 µM | > 10 µM | > 1 µM | – | > 1.5 µM | – | 27% | 18% | 6% | CCCn1c(=O)c2c(nc3n2CCCN3CC(=O)N2CCN(c3ccccc3)CC2)n(CCC)c1=O
34% | > 10 µM | – | – | 13% | > 1 µM | > 10 µM | > 0.3 µM | – | 1.07 µM | – | 44% | – | 2% | CCn1c(=O)c2c(nc3n2CCCN3CCN2CCCCC2)n(CC)c1=O
30% | > 10 µM | – | – | – | 1.6 µM | > 10 µM | > 1 µM | – | > 1.5 µM | – | 33% | 18% | 4% | CCCn1c(=O)c2c(nc3n2CCCN3CC(=O)N2CCN(Cc3ccc(OC)cc3)CC2)n(CCC)c1=O
30% | > 10 µM | – | – | 21% | > 1 µM | > 10 µM | > 1 µM | – | > 1.5 µM | – | 14% | 5% | -5% | CCCn1c(=O)c2c(nc3n2CCCN3CCC(=O)N2CCN(c3ccccc3)CC2)n(CCC)c1=O
30% | > 10 µM | – | – | 15% | > 10 µM | > 10 µM | > 1 µM | – | > 1.5 µM | – | 41% | 0% | -8% | COc1ccc(CN2CCN(C(=O)CN3CCCn4c3nc3c4c(=O)n(C)c(=O)n3C)CC2)cc1
– | 3.6 µM | > 10 µM | 1% | 23% | > 1 µM | > 10 µM | > 1 µM | – | > 1.5 µM | – | 40% | 8% | -4% | CCCn1c(=O)c2c(nc3n2CCCN3CCC(=O)N2CCN(Cc3ccc(Cl)cc3)CC2)n(CCC)c1=O
